Measured values: paper PMC5405180 (EBioMedicine, 2017)
Each block holds one molecule with its values, some of them ahead of it. Where a SMILES comes first, the peptide text is derived from it. The star is where a group is joined. Cbz = O=C(OCc1ccccc1)*

Tests used:
NFAT5 [1] = experiment: High salt-induced NFAT5 and tonicity-inducible gene expression in RAW 264.7; type: cell-based, murine; settings: for high salt-induced increase in NFAT5 mRNA and protein: RAW 264.7, NaCl 45 mM 12 h, KRN2 1 μM, SB203580 5 μM
NFAT5 [2] = experiment: NFAT5-dependent GFP reporter assay; type: cell-based, murine; settings: for IC50: Mus musculus, RAW264.7, read-out: IC50, NFAT5-dependent reporter activity
Procedure, shortened: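 Cells were stimulated with LPS (1 μg/ml) for 20 h alongside graded test compound or BBR. GFP was read by flow cytometry and expressed as % ΔMFI = (treated MFI − untreated MFI) × 100 / untreated MFI.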

[3] = Pharmacokinetic profile in rats; type: in vivo; settings: rat
Procedure, shortened: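 Rats were dosed intravenously or orally and plasma concentration–time profiles were obtained. Half-life came from the oral profile. Oral bioavailability (F%) was calculated from oral versus intravenous exposure.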

NFAT5 [4] = experiment: LPS-induced NFAT5 expression and nuclear translocation; type: cell-based, murine
ROS = ROS production by flow cytometry; type: cell-based, murine; settings: RAW 264.7, LPS 1 µg/ml, KRN2 0.8 µM
p38 MAPK = p38 MAPK activity; type: cell-based; settings: RAW 264.7, LPS 1 µg/ml, KRN2 0.8 µM
NFAT1 = experiment: NFAT promoter reporter assay; type: cell-based, human; settings: HEK293 cells stimulated with PMA, 1 μM
CREB = CREB promoter reporter assay; type: cell-based; settings: 1 µM test compound
ELK = ELK promoter reporter assay; type: cell-based; settings: 1 µM test compound
NFAT5 promoter = experiment: Nfat5 promoter GFP reporter assay; type: cell-based, murine; settings: RAW 264.7, 1 μM
Procedure, shortened: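 RAW 264.7 cells carried a GFP reporter containing two NF-κB binding sites from upstream of the Nfat5 gene. Cells were preincubated with test compound (1 μM) for 1 h, then stimulated for 20 h with either LPS (1 μg/ml) or NaCl (45 mM). GFP was measured by flow cytometry as % ΔMFI relative to untreated cells. Three independent experiments.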

NF-κB p65 = experiment: p65 phosphorylation/translocation and IκB degradation; type: cell-based, murine; settings: RAW 264.7, LPS 1 µg/ml
Procedure, shortened: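 RAW 264.7 cells were incubated in cytoplasmic lysis buffer for 15 min on ice and centrifuged; the supernatant was taken as the cytosolic fraction. The pellet was taken up in nuclear lysis buffer and spun for 20 min at 12,000 rpm. Fractions were run on SDS-PAGE, transferred to nitrocellulose and probed for p65, with NMP p84 and α-tubulin as fraction markers, using ECL detection. Whole-cell lysates were prepared in RIPA buffer for 15 min at 4 °C and protein measured by Bradford assay.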

[5] = target: NF-κB p65 binding to the Nfat5 promoter (Mus musculus, UniProt Q04207); experiment: ChIP assay; type: cell-based, murine; settings: RAW 264.7, 1 μM, LPS 1 μg/ml 12 h
Procedure, shortened: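 RAW 264.7 cells were pretreated with test compound (1 μM) for 1 h, then given LPS (1 μg/ml) for 12 h. Cells were fixed in 1% formaldehyde for 10 min at 37 °C, nuclei isolated and chromatin sonicated, with an input aliquot kept. Immunoprecipitation used anti-p65. DNA was extracted with phenol/chloroform, ethanol-precipitated and PCR-amplified with Nfat5 promoter primers; Nfat5 exon primers served as negative control. Three independent experiments.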

[6] = target: NF-κB p65 binding to Nfat5 promoter 1 (Homo sapiens, UniProt Q04206); experiment: Electrophoretic mobility shift assay; settings: recombinant p65 400 ng; KRN2 5, 20, 50 μM; MG132 20 μM
RAW 264.7 macrophages = experiment: Pro-inflammatory NFAT5 target gene expression in LPS-stimulated RAW 264.7; type: cell-based, murine
RAW 264.7 cells = experiment: NO production; type: cell-based, murine; settings: RAW 264.7, LPS 1 μg/ml 24 h, Griess assay
Procedure, shortened: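 RAW 264.7 macrophages were kept in RPMI 1640 with 10% FBS. Cells were preincubated for 1 h with graded test compound, then stimulated with LPS (1 μg/ml) for 24 h. Supernatant was mixed with an equal volume of Griess reagent for 15 min at room temperature to give nitrite. Three independent experiments, each in triplicate, mean ± SD.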

[7] = system: murine peritoneal macrophages; experiment: LPS-stimulated murine peritoneal macrophages; type: cell-based; settings: 0.8 μM
[8] = system: murine peritoneal macrophages; experiment: High salt-stimulated murine peritoneal macrophages; type: cell-based; settings: NaCl 45 mM 6 h, 0.8 μM
murine splenocytes = experiment: LPS-stimulated murine splenocytes; type: cell-based; settings: total splenocytes of mice, LPS 1 μg/ml 24 h, 0.8 μM
[9] = system: adjuvant-induced arthritis (AIA) in mice; experiment: Adjuvant-induced arthritis; type: in vivo
Procedure, shortened: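 AIA induced in 8-week-old C57BL/6 mice with 2 mg CFA given intradermally. Test compound was given at 3 mg/kg i.p. daily for 2 weeks, with PBS as vehicle. Ankle and footpad thickness were tracked over the 2 weeks (6 mice/group, mean ± SD). Joints were fixed in […] for 1 day and decalcified in 5% formic acid for 2 weeks. Sections were blocked with 10% goat serum, then stained overnight at 4 °C with anti-F4/80 (1/50), biotinylated anti-rabbit IgG, streptavidin-peroxidase and DAB.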

[10] = system: mice with collagen-induced arthritis (CIA); experiment: Collagen-induced arthritis; type: in vivo
splenocytes of CIA mice = experiment: LPS-stimulated splenocytes from treated CIA mice; type: in vivo; settings: splenocytes of CIA mice treated orally, LPS 1 μg/ml 24 h
Procedure, shortened: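 CIA was induced in mice by CII/CFA immunization with a CII/IFA boost. Mice received oral test compound at 15 or 60 mg/kg on alternate days, or vehicle. Splenocytes from these mice were cultured with LPS (1 μg/ml) for 24 h.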

[11] = 3 mg/kg peritoneally, versus vehicle

Chain of NF-κB p65 binding to Nfat5 promoter 1 (Q04206 whole entry): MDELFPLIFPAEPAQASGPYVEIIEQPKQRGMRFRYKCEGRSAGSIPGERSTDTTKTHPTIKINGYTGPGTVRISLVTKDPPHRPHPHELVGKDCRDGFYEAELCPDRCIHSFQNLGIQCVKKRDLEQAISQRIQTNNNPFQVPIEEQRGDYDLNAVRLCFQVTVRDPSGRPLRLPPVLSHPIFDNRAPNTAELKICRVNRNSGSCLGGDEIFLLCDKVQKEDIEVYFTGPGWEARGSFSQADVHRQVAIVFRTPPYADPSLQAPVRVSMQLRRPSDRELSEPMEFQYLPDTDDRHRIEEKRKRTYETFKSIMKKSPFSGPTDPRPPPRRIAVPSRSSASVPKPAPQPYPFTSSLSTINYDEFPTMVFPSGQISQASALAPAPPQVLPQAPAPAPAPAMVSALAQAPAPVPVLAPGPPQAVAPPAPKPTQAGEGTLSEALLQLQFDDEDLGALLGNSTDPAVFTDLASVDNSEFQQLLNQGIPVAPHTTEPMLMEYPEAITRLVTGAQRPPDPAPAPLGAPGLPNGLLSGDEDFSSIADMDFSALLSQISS
Chain of NF-κB p65 binding to the Nfat5 promoter (Q04207 whole entry): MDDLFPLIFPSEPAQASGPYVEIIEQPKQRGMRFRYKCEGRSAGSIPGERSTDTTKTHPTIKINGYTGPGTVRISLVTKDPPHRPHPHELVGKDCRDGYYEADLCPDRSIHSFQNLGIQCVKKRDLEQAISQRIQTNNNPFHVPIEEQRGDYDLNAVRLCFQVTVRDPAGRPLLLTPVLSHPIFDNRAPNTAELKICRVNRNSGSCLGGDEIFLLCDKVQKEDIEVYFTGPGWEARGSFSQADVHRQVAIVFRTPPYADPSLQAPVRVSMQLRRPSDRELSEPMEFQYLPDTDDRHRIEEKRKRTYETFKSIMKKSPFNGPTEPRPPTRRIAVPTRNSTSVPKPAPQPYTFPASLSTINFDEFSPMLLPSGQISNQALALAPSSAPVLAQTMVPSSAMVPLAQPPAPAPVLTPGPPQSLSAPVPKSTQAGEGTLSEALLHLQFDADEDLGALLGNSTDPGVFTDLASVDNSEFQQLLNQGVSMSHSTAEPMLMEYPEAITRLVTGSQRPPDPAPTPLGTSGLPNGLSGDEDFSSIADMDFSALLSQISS

SMILES: C[S+]([O-])c1ccc(-c2nc(-c3ccncc3)c(-c3ccc(F)cc3)[nH]2)cc1 (stereo not drawn) [SB253580, reference compound]
high salt-induced increase in NFAT5 mRNA and protein (NFAT5 [1]): completely blocked

SMILES: COc1ccc2c(Cc3ccccc3F)c3[n+](cc2c1OC)CCc1cc2c(cc1-3)OCO2.[Br-] [KRN2, 13-(2-Fluorobenzyl)-9,10-dimethoxy-5,6-dihydro-[1,3]dioxolo[4,5-g]isoquinolino[3,2-a]isoquinolin-7-ium bromide]
IC50 (NFAT5 [2]): 100 nM
anti-NFAT5 activity relative to BBR (NFAT5 [2]; ratio of IC50 values, KRN2 versus BBR): 40 times
plasma level after oral administration ([3]; oral administration): not detectable
LPS-induced NFAT5 mRNA and protein expression (NFAT5 [4]; RAW 264.7, 0.8 μM, LPS 1 μg/ml): nearly completely blocked
translocation of NFAT5 into the nucleus (NFAT5 [4]; RAW 264.7, 0.8 μM, LPS 1 μg/ml 12 h): inhibited
LPS-stimulated increase in NFAT5 protein expression (NFAT5 [4]; RAW 264.7 macrophages, 0.5 μM, western blot): significantly suppressed
high salt-induced increase in NFAT5 mRNA and protein (NFAT5 [1]): did not repress
mRNA expression levels of Ar and Bgt (NFAT5 [1]; RAW 264.7 stimulated with high salt (NaCl 45 mM 12 h), 0.8 μM): had no effect
ROS (ROS): neither ROS nor p38 MAPK activity was affected
p38 MAPK activity (p38 MAPK): neither ROS nor p38 MAPK activity was affected
NFAT1-dependent reporter activity (NFAT1): only slightly inhibited
CREB-dependent reporter (luciferase) activity (CREB): not suppressed
ELK-dependent reporter (luciferase) activity (ELK): not suppressed
LPS-induced NFAT5 promoter activity (NFAT5 promoter; LPS 1 μg/ml 20 h): specifically repressed
high salt-induced NFAT5 promoter activity (NFAT5 promoter; NaCl 45 mM 20 h): failed to reduce
degradation of IκB (NF-κB p65): nor blocked
phosphorylation and translocation of p65 (NF-κB p65): neither influenced
recruitment of NF-κB p65 to the Nfat5 promoter region [5]: nearly completely eliminated
NF-κB p65 binding to Nfat5 promoter 1 [6]: dose-dependently inhibited
mRNA and protein expression levels of IL-6, TNF-α, and GM-CSF (RAW 264.7 macrophages; RAW 264.7, 0.8 μM, LPS 1 μg/ml): significantly decreased
expression level of iNOS (RAW 264.7 macrophages; RAW 264.7, LPS 1 μg/ml 24 h, western blot): dose-dependently lowered
NO production (RAW 264.7 cells): dose-dependently lowered
LPS-stimulated increase in NFAT5 protein and mRNA [7]: mitigated
expression levels of Il6 and Tnf ([7]; LPS): decreased
high salt-induced increase in Nfat5 mRNA expression [8]: neither mitigated
iNOS, IL-6, and TNF-α expressions (murine splenocytes): decreases
number of anti-F4/80+ cells infiltrated in joints ([9]; 3 mg/kg peritoneally): declined
paw swelling (ankle and footpad diameter) ([9]; 3 mg/kg peritoneally every day for 2 weeks, versus vehicle): significantly lower
inflammatory cell infiltration, synovial hyperplasia, and joint destruction (H&E) [9, 11]: lesser degrees
arthritis severity ([10]; 3 mg/kg peritoneally every day for 3 weeks from day 21): significantly decreased
serum levels of anti-type II collagen antibody, IL-6, and TNF-α ([10]; 3 mg/kg peritoneally, day 40): significantly decreased
inflammatory cell infiltration, synovial hyperplasia, and joint destruction [10, 11]: limited degree
number of anti-F4/80+ macrophages in joints [10, 11]: significantly lower
CIA development ([10]; oral 3 mg/kg every other day for 3 weeks from day 21 (data not shown)): failed to suppress

SMILES: COc1ccc2cc3[n+](cc2c1OC)CCc1cc2c(cc1-3)OCO2 [Berberine, reference compound]
IC50 (NFAT5 [2]): 4000 nM

Second part, led by results:

IC50 (NFAT5 [2]): 750 nM
half-life ([3]; plasma, po): > 480 min
SMILES: COc1ccc2c(Cc3ccccc3F)c3n(c(=O)c2c1OC)CCc1cc2c(cc1-3)OCO2 [KRN5, 13-(2-Fluorobenzyl)-9,10-dimethoxy-5,6-dihydro-8H-[1,3]dioxolo[4,5-g]isoquinolino[3,2-a]isoquinolin-8-one]
expressions of NFAT5, IL-6, MCP-1, and GM-CSF (RAW 264.7 macrophages; RAW 264.7, 1 μM, LPS 1 μg/ml 24 h): inhibited
efficacy in suppressing arthritis compared to methotrexate ([10]; oral 60 mg/kg, methotrexate 5 mg/kg orally twice a week): more potent
arthritis severity ([10]; oral 15 and 60 mg/kg every other day for 3 weeks from day 21): dose-dependently mitigated
serum anti-type II collagen IgG ([10]; oral, day 44): significantly decreased
side effects ([10]; oral, throughout the experiments (data not shown)): no side effects were noted
NFAT5 expression in spleen cells stimulated by LPS (splenocytes of CIA mice): reduced

NF-κB p65 binding to Nfat5 promoter 1 [6]: did not affect it
SMILES: CC(C)C[C@@H](C=O)NC(=O)[C@H](CC(C)C)NC(=O)[C@H](CC(C)C)NC(=O)OCc1ccccc1 [MG132, reference compound] (Cbz-Leu-Leu-Leu-aldehyde)
